Experimental data: ChEMBL document CHEMBL1125502, “Structural requirements for neuropeptide Y18-36-evoked hypotension: a systematic study” (1992)
Where a SMILES comes first, the peptide text is derived from it.

Each compound was assayed on Rattus norvegicus (assay: Plasma histamine level of the peptide after intra arterial administration at time 5 min in rats).
Type: functional, organism-based

Row | SMILES | Plasma histamine
1 | CC[C@H](C)[C@H](NC(=O)[C@H](Cc1ccc(O)cc1)NC(=O)[C@H](Cc1c[nH]cn1)NC(=O)[C@H](CCCN=C(N)N)NC(=O)[C@H](CC(C)C)NC(=O)[C@H](C)NC(=O)[C@H](CO)NC(=O)[C@H](Cc1ccc(O)cc1)NC(=O)[C@H](Cc1ccc(O)cc1)NC(=O)[C@H](CCCN=C(N)N)NC(=O)[C@H](C)NC(C)=O)C(=O)N[C@@H](CC(N)=O)C(=O)N[C@@H](CC(C)C)C(=O)N[C@H](C(=O)N[C@H](C(=O)N[C@@H](CCCN=C(N)N)C(=O)N[C@@H](CCC(N)=O)C(=O)N[C@@H](CCCN=C(N)N)C(=O)N[C@@H](Cc1ccc(O)cc1)C(N)=O)[C@@H](C)O)[C@@H](C)CC | 31.1 ng/mL

The compounds below were run on Rattus norvegicus (assay: Change in mean arterial pressure measured 5 min after intra arterial administration at 0.4 mg/kg to male rats.).
Type: functional, Artery
Design: unit not given here
How it was run: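 Conscious, freely moving male Sprague-Dawley rats (240–280 g) with arterial catheters; peptide in saline given IA as a 100-µL bolus (100 µg). MAP recorded by pressure transducer, calculated as [[…] + diastolic]. Baseline set by saline vehicle injection before dosing; change read 5 min post-dose relative to pre-dose control. Mean ± SEM, n ≥ 3.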

Row | SMILES | Delta MAP
2 | CC[C@H](C)[C@H](NC(=O)[C@H](Cc1ccc(O)cc1)NC(=O)[C@H](Cc1c[nH]cn1)NC(=O)[C@H](CCCN=C(N)N)NC(=O)[C@H](CC(C)C)NC(=O)[C@H](C)NC(=O)[C@H](CO)NC(=O)[C@H](Cc1ccc(O)cc1)NC(=O)[C@H](Cc1ccc(O)cc1)NC(=O)[C@H](CCCN=C(N)N)NC(=O)[C@H](C)N)C(=O)N[C@@H](CC(N)=O)C(=O)N[C@@H](CC(C)C)C(=O)N[C@H](C(=O)N[C@H](C(=O)N[C@@H](CCCN=C(N)N)C(=O)N[C@@H](CCC(N)=O)C(=O)N[C@@H](CCCN=C(N)N)C(=O)N[C@@H](Cc1ccc(O)cc1)C(=O)N[C@@H](Cc1ccc(O)cc1)C(=O)O)[C@@H](C)O)[C@@H](C)CC | -8.35
3 | CC[C@H](C)[C@H](NC(=O)[C@H](Cc1ccc(O)cc1)NC(=O)[C@H](Cc1c[nH]cn1)NC(=O)[C@H](CCCN=C(N)N)NC(=O)[C@H](CC(C)C)NC(=O)[C@H](C)NC(=O)[C@H](CO)NC(=O)[C@H](Cc1ccc(O)cc1)NC(=O)[C@H](Cc1ccc(O)cc1)NC(=O)[C@H](CCCN=C(N)N)NC(=O)[C@H](C)NC(C)=O)C(=O)N[C@@H](CC(N)=O)C(=O)N[C@@H](CC(C)C)C(=O)N[C@H](C(=O)N[C@H](C(=O)N[C@@H](CCCN=C(N)N)C(=O)N[C@@H](CCC(N)=O)C(=O)N[C@@H](CCCN=C(N)N)C(=O)N[C@@H](Cc1ccc(O)cc1)C(N)=O)[C@@H](C)O)[C@@H](C)CC | 12
4 | CC[C@H](C)[C@H](NC(=O)[C@H](Cc1ccc(O)cc1)NC(=O)[C@H](Cc1c[nH]cn1)NC(=O)[C@H](CCCN=C(N)N)NC(=O)[C@H](CC(C)C)NC(=O)[C@H](C)NC(=O)[C@H](CO)NC(=O)[C@H](Cc1ccc(O)cc1)NC(=O)[C@H](Cc1ccc(O)cc1)NC(=O)[C@H](CCCN=C(N)N)NC(=O)[C@H](C)N)C(=O)N[C@@H](CC(N)=O)C(=O)N[C@@H](CC(C)C)C(=O)N[C@H](C(=O)N[C@H](C(=O)N[C@@H](CCCN=C(N)N)C(=O)N[C@@H](CCC(N)=O)C(=O)N[C@@H](CCCN=C(N)N)C(=O)N[C@@H](Cc1ccc(O)cc1)C(=O)O)[C@@H](C)O)[C@@H](C)CC | -4.75
5 | CC[C@H](C)[C@H](NC(=O)[C@H](Cc1ccccc1)NC(=O)[C@H](Cc1c[nH]cn1)NC(=O)[C@H](CCCN=C(N)N)NC(=O)[C@H](CC(C)C)NC(=O)[C@H](C)NC(=O)[C@H](CO)NC(=O)[C@H](Cc1ccccc1)NC(=O)[C@H](Cc1ccccc1)NC(=O)[C@H](CCCN=C(N)N)NC(=O)[C@H](C)N)C(=O)N[C@@H](CC(N)=O)C(=O)N[C@@H](CC(C)C)C(=O)N[C@H](C(=O)N[C@H](C(=O)N[C@@H](CCCN=C(N)N)C(=O)N[C@@H](CCC(N)=O)C(=O)N[C@@H](CCCN=C(N)N)C(=O)N[C@@H](Cc1ccccc1)C(N)=O)[C@@H](C)O)[C@@H](C)CC (H-ARFFSALRHFINLITRQRF-NH2) | 12.33
6 | CC[C@H](C)[C@H](NC(=O)[C@H](Cc1ccccc1)NC(=O)[C@H](Cc1c[nH]cn1)NC(=O)[C@H](CCCN=C(N)N)NC(=O)[C@H](CC(C)C)NC(=O)[C@H](C)NC(=O)[C@H](CO)NC(=O)[C@H](Cc1ccc(O)cc1)NC(=O)[C@H](Cc1ccccc1)NC(=O)[C@H](CCCN=C(N)N)NC(=O)[C@H](C)N)C(=O)N[C@@H](CC(N)=O)C(=O)N[C@@H](CC(C)C)C(=O)N[C@H](C(=O)N[C@H](C(=O)N[C@@H](CCCN=C(N)N)C(=O)N[C@@H](CCC(N)=O)C(=O)N[C@@H](CCCN=C(N)N)C(=O)N[C@@H](Cc1ccccc1)C(N)=O)[C@@H](C)O)[C@@H](C)CC (H-ARFYSALRHFINLITRQRF-NH2) | 3
7 | CC[C@H](C)[C@H](NC(=O)[C@H](Cc1ccccc1)NC(=O)[C@H](Cc1c[nH]cn1)NC(=O)[C@H](CCCN=C(N)N)NC(=O)[C@H](CC(C)C)NC(=O)[C@H](C)NC(=O)[C@H](CO)NC(=O)[C@H](Cc1ccccc1)NC(=O)[C@H](Cc1ccc(O)cc1)NC(=O)[C@H](CCCN=C(N)N)NC(=O)[C@H](C)N)C(=O)N[C@@H](CC(N)=O)C(=O)N[C@@H](CC(C)C)C(=O)N[C@H](C(=O)N[C@H](C(=O)N[C@@H](CCCN=C(N)N)C(=O)N[C@@H](CCC(N)=O)C(=O)N[C@@H](CCCN=C(N)N)C(=O)N[C@@H](Cc1ccccc1)C(N)=O)[C@@H](C)O)[C@@H](C)CC (H-ARYFSALRHFINLITRQRF-NH2) | 7.66
8 | CC(C)C[C@H](NC(=O)[C@H](C)NC(=O)[C@H](CO)NC(=O)[C@H](Cc1ccc(O)cc1)NC(=O)[C@H](Cc1ccc(O)cc1)NC(=O)[C@H](CCCN=C(N)N)NC(=O)[C@H](C)N)C(N)=O (H-ARYYSAL-NH2) | 3.33
9 | CC(C)C[C@H](NC(=O)[C@H](C)NC(=O)[C@H](CO)NC(=O)[C@H](Cc1ccc(O)cc1)NC(=O)[C@H](Cc1ccc(O)cc1)NC(=O)[C@H](CCCN=C(N)N)NC(=O)[C@H](C)N)C(=O)N[C@@H](CCCN=C(N)N)C(N)=O (H-ARYYSALR-NH2) | 4.67
10 | CC[C@H](C)[C@H](NC(=O)[C@H](Cc1ccccc1)NC(=O)[C@H](Cc1c[nH]cn1)NC(=O)[C@H](CCCN=C(N)N)NC(=O)[C@H](CC(C)C)NC(=O)[C@H](C)NC(=O)[C@H](CO)NC(=O)[C@H](Cc1ccc(O)cc1)NC(=O)[C@H](Cc1ccc(O)cc1)NC(=O)[C@H](CCCN=C(N)N)NC(=O)[C@H](C)N)C(=O)N[C@@H](CC(N)=O)C(=O)N[C@@H](CC(C)C)C(=O)N[C@H](C(=O)N[C@H](C(=O)N[C@@H](CCCN=C(N)N)C(=O)N[C@@H](CCC(N)=O)C(=O)N[C@@H](CCCN=C(N)N)C(=O)N[C@@H](Cc1ccccc1)C(N)=O)[C@@H](C)O)[C@@H](C)CC (H-ARYYSALRHFINLITRQRF-NH2) | -6
11 | CC(C)C[C@H](NC(=O)[C@H](C)NC(=O)[C@H](CO)NC(=O)[C@H](Cc1ccc(O)cc1)NC(=O)[C@H](Cc1ccc(O)cc1)NC(=O)[C@H](CCCN=C(N)N)NC(=O)[C@H](C)N)C(=O)N[C@@H](CCCN=C(N)N)C(=O)N[C@@H](Cc1c[nH]cn1)C(=O)N[C@@H](Cc1ccc(O)cc1)C(N)=O (H-ARYYSALRHY-NH2) | -12
12 | CC[C@H](C)[C@H](NC(=O)[C@H](Cc1ccc(O)cc1)NC(=O)[C@H](Cc1c[nH]cn1)NC(=O)[C@H](CCCN=C(N)N)NC(=O)[C@H](CC(C)C)NC(=O)[C@H](C)NC(=O)[C@H](CO)NC(=O)[C@H](Cc1ccc(O)cc1)NC(=O)[C@H](Cc1ccc(O)cc1)NC(=O)[C@H](CCCN=C(N)N)NC(=O)[C@H](C)N)C(=O)N[C@@H](CC(N)=O)C(=O)N[C@@H](CC(C)C)C(=O)N[C@H](C(=O)N[C@H](C(N)=O)[C@@H](C)O)[C@@H](C)CC (H-ARYYSALRHYINLIT-NH2) | 0

Each compound was assayed on Rattus norvegicus (assay: Plasma histamine level of the peptide after intra arterial administration at time 0 min in rats).
Type: functional, organism-based

Row | SMILES | Plasma histamine
13 | CC[C@H](C)[C@H](NC(=O)[C@H](Cc1ccc(O)cc1)NC(=O)[C@H](Cc1c[nH]cn1)NC(=O)[C@H](CCCN=C(N)N)NC(=O)[C@H](CC(C)C)NC(=O)[C@H](C)NC(=O)[C@H](CO)NC(=O)[C@H](Cc1ccc(O)cc1)NC(=O)[C@H](Cc1ccc(O)cc1)NC(=O)[C@H](CCCN=C(N)N)NC(=O)[C@H](C)NC(C)=O)C(=O)N[C@@H](CC(N)=O)C(=O)N[C@@H](CC(C)C)C(=O)N[C@H](C(=O)N[C@H](C(=O)N[C@@H](CCCN=C(N)N)C(=O)N[C@@H](CCC(N)=O)C(=O)N[C@@H](CCCN=C(N)N)C(=O)N[C@@H](Cc1ccc(O)cc1)C(N)=O)[C@@H](C)O)[C@@H](C)CC | 16 ng/mL
